From ChEMBL document CHEMBL1795234, “Practical synthesis, anticonvulsant, and antimicrobial activity of N-allyl and N-propargyl di(indolyl)indolin-2-ones” (2011)

Columns and labels:
Assay type in all cases: functional
[1] = tested on: Escherichia coli; test: Antibacterial activity against Escherichia coli K12 at 20 ug/ml after 24 hrs by cup plate method; settings: K-12, 24 h, read-out: IZ
Outline: (§1)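 Cup-plate (well diffusion) on Mueller-Hinton agar; compounds at 20 µg/mL in methanol, 20 µL per well; one well with 20 µL methanol as solvent control; Amikacin standard run alike. Held in refrigerator 1 h for diffusion, then incubated 24 h at 37 °C; zone of inhibition around cup measured.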

[2] = tested on: Mus musculus; test: Anticonvulsant activity against maximum electric shock-induced seizure in Swiss albino mouse assessed as time spent in tonic flexion phase at 20 mg/kg, ip administered 30 mins before seizure induction by electroconvulsiometer analysis; settings: route intraperitoneal
Outline: (§2)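 Inbred Swiss albino mice, both sexes, 25–30 g, 7-day adaptation, groups of 5, each used once, tested 10:00–16:00. Compound suspended in 0.5% Tween 80, 20 mg/kg ip 30 min before maximal electroshock; vehicle control group and ip phenytoin 20 mg/kg standard. Seconds spent in flexion, extensor and clonus phases recorded, mean ± SEM.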

[3] = tested on: Mus musculus; test: Anticonvulsant activity against maximum electric shock-induced seizure in Swiss albino mouse assessed as time spent in tonic clonus phase at 20 mg/kg, ip administered 30 mins before seizure induction by electroconvulsiometer analysis; settings: route intraperitoneal; outline: as §2
[4] = tested on: Mus musculus; test: Anticonvulsant activity against maximum electric shock-induced seizure in Swiss albino mouse assessed as time spent in tonic extensor phase at 20 mg/kg, ip administered 30 mins before seizure induction by electroconvulsiometer analysis; settings: route intraperitoneal; outline: as §2
[5] = tested on: Candida albicans; test: Antifungal activity against Candida albicans ATCC 10231 at 20 ug/ml after 24 hrs by cup plate method; settings: ATCC 10231, 24 h, read-out: IZ
Outline: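 C. albicans spores inoculated into lukewarm Sabouraud dextrose agar (pH 5.4, autoclaved 121 °C 15 min) and poured; cups filled with compound at 20 µg/mL, methanol solvent control, Ketoconazole standard. Kept refrigerated 1 h for diffusion, then incubated 24 h at 28 °C; zone of inhibition read.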

[6] = tested on: Staphylococcus aureus; test: Antibacterial activity against methicillin-sensitive Staphylococcus aureus 22 at 20 ug/ml after 24 hrs by cup plate method; settings: Staphylococcus aureus, 22, 24 h; read-out: IZ; outline: as §1

Row | Compound | zone of inhibition at 20 µg/mL [1] [mm] | Time [2] [s] | Time [3] [s] | Time [4] [s] | zone of inhibition at 20 µg/mL [5] [mm] | zone of inhibition at 20 µg/mL [6] [mm]
1 | C=CCn1cc(C2(c3cn(CC=C)c4ccccc34)C(=O)Nc3ccccc32)c2ccccc21 | 12 | 5.8 | 3.6 | 48 | 11 | 12
2 | C=CCn1cc(C2(c3cn(CC=C)c4ccccc34)C(=O)Nc3ccc([N+](=O)[O-])cc32)c2ccccc21 | 10 | 4.8 | 3.4 | 39.2 | 15 | 10
3 | C=CCn1cc(C2(c3cn(CC=C)c4ccc(OC)cc34)C(=O)Nc3ccccc32)c2cc(OC)ccc21 | 10 | 4.8 | 3.2 | 31.8 | 14 | 12
4 | C=CCn1cc(C2(c3cn(CC=C)c4ccc(OC)cc34)C(=O)Nc3ccc(Cl)cc32)c2cc(OC)ccc21 | 11 | 5.8 | 3.4 | 31.6 | 10 | 10
5 | C=CCn1cc(C2(c3cn(CC=C)c4ccc(OC)cc34)C(=O)Nc3ccc(Br)cc32)c2cc(OC)ccc21 | 14 | 4.8 | 3.4 | 39.2 | 14 | 15
6 | C=CCn1cc(C2(c3cn(CC=C)c4ccc(OC)cc34)C(=O)N(CC(=O)OCC)c3ccccc32)c2cc(OC)ccc21 | 14 | 4.8 | 3.4 | 31.6 | 10 | 12
7 | O=C1Nc2ccccc2C1(c1cn(C/C=C/c2ccccc2)c2ccccc12)c1cn(C/C=C/c2ccccc2)c2ccccc12 | 14 | 4.8 | 3.6 | 39.6 | 13 | 10
8 | CC(C)=CCn1cc(C2(c3cn(CC=C(C)C)c4ccc(Br)cc34)C(=O)Nc3ccccc32)c2cc(Br)ccc21 | 12 | 4.8 | 3.4 | 39.6 | 12 | 14
9 | C#CCN1C(=O)C(c2cn(CC=C(C)C)c3ccc(Br)cc23)(c2cn(CC=C(C)C)c3ccc(Br)cc23)c2ccccc21 | 15 | 5.4 | 2.8 | 31.6 | 10 | 15
10 | C#CCn1cc(C2(c3cn(CC#C)c4ccccc34)C(=O)Nc3ccccc32)c2ccccc21 | 10 | 4.8 | 3.2 | 39.2 | 12 | 11
11 | C#CCn1cc(C2(c3cn(CC#C)c4ccccc34)C(=O)N(Cc3ccccc3)c3ccccc32)c2ccccc21 | 17 | 4.8 | 3.2 | 39.2 | 13 | 15
12 | C#CCN1C(=O)C(c2cn(CC#C)c3ccccc23)(c2cn(CC#C)c3ccccc23)c2ccccc21 | 10 | 5.4 | 3.6 | 31.8 | 12 | 10
13 | C#CCn1c(C)c(C2(c3c(C)n(CC#C)c4ccccc34)C(=O)Nc3ccccc32)c2ccccc21 | 15 | 5.4 | 2.8 | 31.6 | 15 | 15
14 | NCC[C@H](O)C(=O)N[C@@H]1C[C@H](N)[C@@H](O[C@H]2O[C@H](CN)[C@@H](O)[C@H](O)[C@H]2O)[C@H](O)[C@H]1O[C@H]1O[C@H](CO)[C@@H](O)[C@H](N)[C@H]1O [AMIKACIN] | 18 | – | – | – | – | 17
15 | CC(=O)N1CCN(c2ccc(OCC3COC(Cn4ccnc4)(c4ccc(Cl)cc4Cl)O3)cc2)CC1 (centres undefined) [KETOCONAZOLE] | – | – | – | – | 16 | –
16 | O=C1NC(=O)C(c2ccccc2)(c2ccccc2)N1 [PHENYTOIN] | – | 5.6 | 3.4 | 43 | – | –
